In PubChem BioAssay:
A number with no mark means an inactive call. Active and inactive are the calls of the source.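 Rule for the calls, unless noted: active = potentiation averaged over duplicate wells exceeding buffer-only control mean by more than 3 SD; inactive = the rest.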

Legend:
[1] = thallium flux activation in parental CHO cells, counter-screen for KCNQ1 potentiator project (AID 493006;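 active = duplicate-averaged activation above buffer control mean plus 5 SD of those controls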;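 for activation: fluorescence ratio of max minus min over baseline after K+ and Tl+ depolarization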); settings: parental CHO-K1 cells, FluxOR thallium flux, at 10 µM; hits give high values
Procedure, shortened: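 Material: untransfected host CHO-K1 cells with FluxOR thallium dye. Timing: overnight 37 °C plating, 90 min RT dye, 20 min compound. Detection: kinetic FluxOR fluorescence, 10 s baseline, 110 s after stimulus. Read-out basis: max-minus-min fluorescence over baseline, percent of buffer-to-R-L3 span. Replicates: duplicate wells per compound, percent values averaged.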

[2] = molecular target: Potassium voltage-gated channel subfamily KQT member 1 (Homo sapiens) (UniProt P51787); test: KCNQ1 potassium channel potentiators, confirmation, FluxOR thallium flux, CHO cells, duplicates (AID 493007); settings: KCNQ1 cell line, FluxOR thallium flux fluorescence, at 10 µM; hits give high values, % of reference activator effect, buffer zero;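 for outcome: cells depolarized by a potassium plus thallium sulfate stimulus after compound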
Procedure, shortened: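 Test system – KCNQ1-expressing CHO cell line · Incubation – FluxOR dye loading 90 min, compound exposure 20 min, room temperature · Detection – FluxOR Tl+ flux fluorescence, 10 s baseline plus 110 s recording · Controls – buffer-only wells as 0% and R-L3 activator as 100%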

[3] = molecular target: Potassium voltage-gated channel subfamily KQT member 2 (Rattus norvegicus) (UniProt O88943); test: rat KCNQ2 channel potentiation, selectivity assay for KCNQ1 potentiator project, KCNQ2-CHO-K1 cells (AID 493009;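 active = mean duplicate potentiation above the buffer control mean plus 5 SD of buffer wells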;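 note: assay conditions were tuned for KCNQ1 rather than KCNQ2 modulators; signal is max minus min fluorescence divided by baseline after thallium stimulus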); settings: FluxOR thallium flux fluorescence, at 10 µM; hits give high values, scaled: buffer 0, activator control 100
[4] = molecular target: Potassium voltage-gated channel subfamily KQT member 1 (Homo sapiens) (UniProt P51787); test: KCNQ1 channel current potentiators, confirmation, orthogonal assay for KCNQ1 potentiator project, IonWorks patch clamp, KCNQ1-CHO cells (AID 493184;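 active = current rise at least 3 SD above the untreated control mean in each of two repeat wells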;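 for current potentiation: percent change of the same well's current before compound addition so 0% = no change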); settings: automated patch clamp current, at 10 µM; hits give high values
Procedure, shortened: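 Read-out: Percent current increase versus pre-compound level | Assay system: CHO cells carrying KCNQ1 | Measured by: Automated perforated-patch electrophysiology | Medium: External bath solution at pH 7.4 | Dosing: One dose, 10 µM final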

[5] = molecular target: Potassium voltage-gated channel subfamily E member 1 (Homo sapiens) + Potassium voltage-gated channel subfamily KQT member 1 (Homo sapiens) (UniProt P15382+P51787); test: KCNQ1/KCNE1 complex potentiators, confirmation, selectivity assay for KCNQ1 potentiator project, thallium flux, CHO-K1 KCNQ1/E1 cells (AID 493186;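 active = mean duplicate activation above the buffer control mean plus 5 SD of those controls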); settings: FluxOR thallium flux, at 10 µM; hits give high values
Procedure, shortened: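 Test system: CHO-K1 cells with KCNQ1/E1; dosing: one test concentration; signal: FluxOR Tl+ flux fluorescence, kinetic read; incubation: 90-min dye loading then 20-min compound exposure, both at room temperature; read-out basis: percent of R-L3 effect over buffer; replication: duplicate wells per compound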

Chain of Potassium voltage-gated channel subfamily E member 1 (Homo sapiens) + Potassium voltage-gated channel subfamily KQT member 1 (Homo sapiens) (P51787 whole entry, looked up): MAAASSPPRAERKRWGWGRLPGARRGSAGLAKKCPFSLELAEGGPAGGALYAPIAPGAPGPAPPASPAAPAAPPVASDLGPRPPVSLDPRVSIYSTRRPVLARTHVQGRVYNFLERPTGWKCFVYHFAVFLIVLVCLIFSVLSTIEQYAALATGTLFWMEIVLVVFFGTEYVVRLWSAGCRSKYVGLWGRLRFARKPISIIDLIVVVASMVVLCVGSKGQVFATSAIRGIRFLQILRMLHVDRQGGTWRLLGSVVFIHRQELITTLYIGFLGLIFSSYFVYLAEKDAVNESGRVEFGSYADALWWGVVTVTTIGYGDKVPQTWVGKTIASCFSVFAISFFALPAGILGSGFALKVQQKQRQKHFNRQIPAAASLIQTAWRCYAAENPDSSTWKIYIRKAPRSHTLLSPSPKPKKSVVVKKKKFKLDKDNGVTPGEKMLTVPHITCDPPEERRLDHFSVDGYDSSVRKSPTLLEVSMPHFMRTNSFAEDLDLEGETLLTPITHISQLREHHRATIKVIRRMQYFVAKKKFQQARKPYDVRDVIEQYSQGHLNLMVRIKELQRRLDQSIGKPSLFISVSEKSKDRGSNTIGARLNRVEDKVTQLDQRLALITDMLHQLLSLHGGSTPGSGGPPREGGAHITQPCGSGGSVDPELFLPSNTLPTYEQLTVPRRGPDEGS
Chain of Potassium voltage-gated channel subfamily KQT member 2 (Rattus norvegicus) (O88943 whole entry, looked up): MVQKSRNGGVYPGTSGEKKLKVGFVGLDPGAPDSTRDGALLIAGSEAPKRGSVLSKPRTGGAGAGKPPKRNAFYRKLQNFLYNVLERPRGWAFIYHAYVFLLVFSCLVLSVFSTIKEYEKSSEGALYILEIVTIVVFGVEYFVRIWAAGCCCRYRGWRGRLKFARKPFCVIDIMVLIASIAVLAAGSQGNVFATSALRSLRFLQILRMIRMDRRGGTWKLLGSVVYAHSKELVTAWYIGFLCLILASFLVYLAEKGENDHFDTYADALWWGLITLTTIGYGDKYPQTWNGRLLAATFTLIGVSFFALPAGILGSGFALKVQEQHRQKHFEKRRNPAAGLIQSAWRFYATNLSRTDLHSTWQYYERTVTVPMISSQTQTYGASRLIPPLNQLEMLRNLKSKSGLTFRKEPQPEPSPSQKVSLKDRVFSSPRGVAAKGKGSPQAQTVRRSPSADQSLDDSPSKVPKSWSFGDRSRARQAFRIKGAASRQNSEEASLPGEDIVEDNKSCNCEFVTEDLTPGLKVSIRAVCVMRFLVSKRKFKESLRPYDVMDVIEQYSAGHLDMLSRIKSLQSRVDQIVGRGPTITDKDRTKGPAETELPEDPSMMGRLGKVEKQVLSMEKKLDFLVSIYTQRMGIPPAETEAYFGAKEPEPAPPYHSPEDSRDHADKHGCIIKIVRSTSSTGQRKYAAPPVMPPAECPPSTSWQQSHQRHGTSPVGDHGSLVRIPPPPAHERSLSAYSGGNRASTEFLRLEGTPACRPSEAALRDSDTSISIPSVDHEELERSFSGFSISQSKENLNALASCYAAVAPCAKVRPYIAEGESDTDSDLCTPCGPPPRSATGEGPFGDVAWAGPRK
Chain of Potassium voltage-gated channel subfamily KQT member 1 (Homo sapiens) (P51787 whole entry, looked up): as the sequence (P51787 whole entry, looked up) above

SMILES: Cc1ccc(-c2nc(=S)c3c(n2Cc2ccco2)CC(C)(C)OC3)cc1
- outcome [1]: inactive
- outcome [2]: inactive
- outcome [3]: inactive
- outcome [4]: inactive
- outcome [5]: inactive

SMILES: COc1ccc(C(=O)/C=C/C(=O)N(CC(=O)NC2CCCCC2)Cc2cccs2)c(O)c1
- outcome [1]: inactive
- outcome [2]: inactive
- outcome [3]: inactive
- outcome [4]: inactive
- outcome [5]: inactive

SMILES: COCCOC(=O)/C(=C/c1ccc(OC(=O)c2ccccc2)cc1)C(C)=O
- outcome [1]: inactive
- outcome [2]: inactive
- outcome [3]: inactive
- outcome [4]: inactive
- outcome [5]: inactive

SMILES: Cc1nc(-c2ccc(NC(=O)Cc3ccccc3)cc2)cs1
- outcome [1]: inactive
- outcome [2]: inactive
- outcome [3]: inactive
- outcome [4]: inactive
- outcome [5]: inactive

SMILES: CCOC(=O)c1oc2ccc(S(=O)(=O)n3nc(-c4ccc(OC)cc4)cc3N)cc2c1C
- outcome [1]: inactive
- outcome [2]: inactive
- outcome [3]: inactive
- current potentiation [4]: 15.4% (active)
- outcome [5]: inactive

SMILES: Cc1cc(-c2cccs2)c(C#N)c(=S)[nH]1
- outcome [1]: inactive
- outcome [2]: inactive
- outcome [3]: inactive
- outcome [4]: inactive
- outcome [5]: inactive

SMILES: N#CC(c1ccccc1)c1ccc2c(C(F)(F)F)cc(C(F)(F)F)nc2n1 (centres undefined)
- outcome [1]: inactive
- potentiation [2]: 129% (active)
- outcome [3]: inactive
- outcome [4]: inactive
- outcome [5]: inactive

SMILES: CCOC(=O)c1ccc(-n2c(CN3CCOCC3)nc3ccc([N+](=O)[O-])cc3c2=O)cc1
- outcome [1]: inactive
- outcome [2]: inactive
- outcome [3]: inactive
- outcome [4]: inactive
- outcome [5]: inactive

SMILES: Cc1ccc(/C=N/NC(=O)c2cc(C3CC3)nc3ccccc23)o1
- outcome [1]: inactive
- potentiation [2]: 29.5% (active)
- outcome [3]: inactive
- outcome [4]: inactive
- outcome [5]: inactive

SMILES: O=C(N/N=C/c1ccc2cccc(OCc3ccccc3)c2n1)c1ccc(Br)cc1
- outcome [1]: inactive
- potentiation [2]: 23% (active)
- outcome [3]: inactive
- outcome [4]: inactive
- outcome [5]: inactive

SMILES: CCOC(=O)N1CCC(NC(=O)c2cc(C(=O)NCc3ccc(F)cc3)ccc2CO)CC1
- outcome [1]: inactive
- outcome [2]: inactive
- outcome [3]: inactive
- outcome [4]: inactive
- outcome [5]: inactive

SMILES: O=C(NC(=S)Nc1nc(-c2ccccc2)cs1)c1cccs1
- outcome [1]: inactive
- potentiation [2]: 38% (active)
- outcome [3]: inactive
- outcome [4]: inactive
- outcome [5]: inactive

SMILES: COC(=O)c1ccccc1NC(=S)NC(=O)c1ccc(C)cc1
- outcome [1]: inactive
- outcome [2]: inactive
- outcome [3]: inactive
- outcome [4]: inactive
- outcome [5]: inactive

SMILES: Cc1ccc(O)c(NC(=S)NC(=O)Cc2ccc(Cl)cc2)c1
- outcome [1]: inactive
- potentiation [2]: 38% (active)
- potentiation [3]: 154% (active)
- outcome [4]: inactive
- outcome [5]: inactive

SMILES: Fc1ccc(-n2cc(-c3ccccc3)c3c(=S)nc[nH]c32)cc1
- outcome [1]: inactive
- potentiation [2]: 108% (active)
- outcome [3]: inactive
- outcome [4]: inactive
- outcome [5]: inactive

SMILES: Cc1ccc(C)c(NC(=S)NNC(=O)c2csc3c2CCCC3)c1
- outcome [1]: inactive
- potentiation [2]: 20.5% (active)
- outcome [3]: inactive
- outcome [4]: inactive
- outcome [5]: inactive

SMILES: O=C(N1CCOCC1)N1CCC(n2nnc3ccccc32)CC1
- outcome [1]: inactive
- outcome [2]: inactive
- outcome [4]: inactive

SMILES: COCC(=O)NC1CC2CCC(C1)N2C(=S)Nc1ccccc1C(=O)OC (centres undefined)
- outcome [1]: inactive
- outcome [2]: inactive
- outcome [4]: inactive

SMILES: O=C(CSc1nc(-c2ccccc2)cs1)N1CCc2ccccc21
- outcome [1]: inactive
- outcome [2]: inactive
- outcome [4]: inactive

SMILES: CSc1nc(SCC(=O)O)c2sc3nc(-c4ccccc4)c4c(c3c2n1)CCC4
- outcome [1]: inactive
- potentiation [2]: 30% (active)
- outcome [3]: inactive
- outcome [4]: inactive
- outcome [5]: inactive

SMILES: O=C(Nc1cccc(-c2nnc(-c3ccco3)o2)c1)c1ccccc1
- outcome [1]: inactive
- outcome [2]: inactive
- outcome [4]: inactive

SMILES: CSc1cccc(NC(=O)CN2C(=O)c3ccccc3S2(=O)=O)c1
- outcome [1]: inactive
- outcome [2]: inactive
- outcome [4]: inactive

SMILES: CC(=O)c1ccc(NC(=S)NC(=O)c2c(Cl)c(C)nn2C)cc1
- outcome [1]: inactive
- outcome [2]: inactive
- outcome [4]: inactive

SMILES: CCOC(=O)C1CCN(C(=O)COC(=O)c2cc(-c3cccs3)nn2-c2ccccc2)CC1
- outcome [1]: inactive
- outcome [2]: inactive
- outcome [4]: inactive

SMILES: Cn1c(N/N=C/c2cccs2)cc(=O)n(C)c1=O
- outcome [1]: inactive
- outcome [2]: inactive
- outcome [4]: inactive

SMILES: COC(=O)c1ccc(CNC(=O)CSc2nc3sc(C)c(C)c3c(=O)n2C)o1
- activation [1]: 268% (active)
- potentiation [2]: 89.5% (active)
- outcome [4]: inactive

SMILES: Cc1cccc(Cn2c(O)c(N=NC(=S)Nc3ccccc3F)c3ccccc32)c1
- outcome [1]: inactive
- potentiation [2]: 22.5% (active)
- potentiation [3]: 148% (active)
- outcome [4]: inactive
- outcome [5]: inactive

SMILES: CN(C(=S)NC(=O)c1ccc(F)cc1)C1CCCCC1
- activation [1]: 154% (active)
- potentiation [2]: 31.5% (active)
- outcome [4]: inactive

SMILES: COc1ccc(O)c(C(=O)c2cnn(-c3ccc(Cl)cc3)c2)c1
- outcome [1]: inactive
- outcome [2]: inactive
- outcome [4]: inactive

SMILES: CC(C)(C)c1ccc(CN2N=Nc3ccccc3S2(=O)=O)cc1
- outcome [1]: inactive
- outcome [2]: inactive
- outcome [4]: inactive

SMILES: Cc1cccc(-n2c(=S)[nH]c3c(oc4ccccc43)c2=O)c1
- activation [1]: 139% (active)
- outcome [2]: inactive
- outcome [4]: inactive
